The nature of assay [1]: Displacement of [3H]-(+)-MK-801 from phencyclidine binding site of NMDA receptor in pig membranes after 150 mins by scintillation counting analysis. Format: cell membranes, Sus scrofa. Summed up: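 Thawed membrane preparation (about 100 µg protein) incubated with test compound at various concentrations and 2 nM [3H]-(+)-MK-801 (22.0 Ci/mmol) in TRIS/EDTA (5 mM/1 mM, pH 7.5), 150 min, rt. Stopped by rapid filtration over presoaked filtermats, five water washes, melted solid scintillator, then counting. Nonspecific binding was taken with unlabeled (+)-MK-801. Radioligand Kd 2.26 nM.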
Background: Loss of bound radioactivity is the signal in a displacement assay; it reports binding, not function.

A further assay deals with Influenza A virus. The experiment in a line: Antiviral activity against Influenza virus A/FPV/Bratislava/79(H7N7) infected in human A549 cells assessed as viral replication at 5 uM after 24 hrs by plaque assay relative to control. Format: functional.
The species entered for a further assay is Rattus norvegicus. The experiment in a line: Displacement of [3H]-DTG from sigma-2 receptor in rat liver membranes up to 10 uM after 120 mins by scintillation counting analysis. Format: cell membranes. The settings on record: Membrane.
In assay [2] the target is Sigma non-opioid intracellular receptor 1 (Cavia porcellus) (UniProt Q60492). The experiment in a line: Displacement of [3H]-(+)-pentazocine from sigma-1 receptor in guinea pig brain cortex membranes up to 10 uM after 120 mins by scintillation counting analysis. Particulars: Cerebral cortex. Format: cell membranes.
Sigma non-opioid intracellular receptor 1 (Cavia porcellus), sequence (Q60492 whole entry): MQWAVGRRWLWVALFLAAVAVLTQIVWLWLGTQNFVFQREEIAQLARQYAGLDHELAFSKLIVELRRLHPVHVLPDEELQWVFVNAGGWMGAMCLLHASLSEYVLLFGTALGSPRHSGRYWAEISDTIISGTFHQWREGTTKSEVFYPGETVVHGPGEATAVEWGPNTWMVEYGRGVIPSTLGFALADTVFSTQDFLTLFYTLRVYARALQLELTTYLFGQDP
In assay [3] the target is Glutamate NMDA receptor; GRIN1/GRIN2A (Homo sapiens, UniProt Q05586+Q12879). The experiment in a line: Displacement of [3H]-(+)-MK-801 from phencyclidine binding site of NMDA receptor in human frontal cortex after 22 hrs by scintillation counting analysis. Type of assay: tissue-based.
Glutamate NMDA receptor; GRIN1/GRIN2A, sequence (Q12879 whole entry, other chains not shown): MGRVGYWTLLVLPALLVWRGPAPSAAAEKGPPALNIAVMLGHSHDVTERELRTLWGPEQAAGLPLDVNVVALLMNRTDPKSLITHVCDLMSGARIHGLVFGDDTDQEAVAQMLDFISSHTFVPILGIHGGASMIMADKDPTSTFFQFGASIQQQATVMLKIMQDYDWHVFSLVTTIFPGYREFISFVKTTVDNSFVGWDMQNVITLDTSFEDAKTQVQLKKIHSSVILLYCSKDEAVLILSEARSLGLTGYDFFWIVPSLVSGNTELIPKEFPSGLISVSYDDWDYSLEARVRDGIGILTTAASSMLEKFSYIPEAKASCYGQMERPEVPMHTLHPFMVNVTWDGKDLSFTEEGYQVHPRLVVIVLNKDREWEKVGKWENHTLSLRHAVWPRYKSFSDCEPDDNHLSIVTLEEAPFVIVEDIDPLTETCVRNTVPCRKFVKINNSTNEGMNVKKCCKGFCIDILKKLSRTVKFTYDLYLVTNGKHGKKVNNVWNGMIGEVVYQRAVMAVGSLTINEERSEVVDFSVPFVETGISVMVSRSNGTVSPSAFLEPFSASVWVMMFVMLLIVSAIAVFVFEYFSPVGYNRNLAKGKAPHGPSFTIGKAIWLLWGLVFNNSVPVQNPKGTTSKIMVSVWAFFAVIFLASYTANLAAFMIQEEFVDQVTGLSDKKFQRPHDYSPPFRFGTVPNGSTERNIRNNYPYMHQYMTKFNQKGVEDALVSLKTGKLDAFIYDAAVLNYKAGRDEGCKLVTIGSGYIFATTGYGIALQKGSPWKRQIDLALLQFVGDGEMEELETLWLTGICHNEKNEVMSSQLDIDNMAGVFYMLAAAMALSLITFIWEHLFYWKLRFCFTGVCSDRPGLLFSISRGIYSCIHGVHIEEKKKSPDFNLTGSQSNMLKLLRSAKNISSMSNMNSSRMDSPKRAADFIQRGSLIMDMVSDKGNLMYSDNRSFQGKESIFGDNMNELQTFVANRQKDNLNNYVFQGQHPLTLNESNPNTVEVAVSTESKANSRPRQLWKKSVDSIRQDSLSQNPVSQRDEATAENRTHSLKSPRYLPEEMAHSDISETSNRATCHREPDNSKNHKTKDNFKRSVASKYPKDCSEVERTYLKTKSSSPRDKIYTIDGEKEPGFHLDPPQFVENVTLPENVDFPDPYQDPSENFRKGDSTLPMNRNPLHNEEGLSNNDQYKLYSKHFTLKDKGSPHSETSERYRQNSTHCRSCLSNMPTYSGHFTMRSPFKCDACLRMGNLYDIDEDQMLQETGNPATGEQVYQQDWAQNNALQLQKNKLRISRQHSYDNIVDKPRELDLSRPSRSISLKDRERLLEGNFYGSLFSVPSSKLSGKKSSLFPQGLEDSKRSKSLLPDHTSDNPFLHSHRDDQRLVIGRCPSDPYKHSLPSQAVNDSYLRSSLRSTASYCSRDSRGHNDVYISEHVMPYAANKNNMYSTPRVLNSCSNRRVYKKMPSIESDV

The text below walks through data of ChEMBL document CHEMBL3596097, “Stereoselective synthesis and pharmacological evaluation of [4.3.3]propellan-8-amines as analogs of adamantanamines” (Bioorg Med Chem, 2015).

Calls of active or inactive are those of the source. The rule behind the calls is not given here.

A word on the Ki: it is a dissociation constant, usually derived from enzyme kinetics or from competition with a known ligand. Low values mean tighter binding, high ones weaker binding.

`CC12CC3CC(C)(C1)CC(N)(C3)C2` [MEMANTINE] displayed a Ki in assay [1] of 9.74 µM. That is a single-digit micromolar value.

For the compound `N[C@@H]1C[C@@]23CCCC[C@@]2(CCC3)C1`, in the assay on Influenza A virus, the Activity is on record as 97%. The inhibition entry (in the assay filed under Rattus norvegicus; in assay [2]) was “inactive” throughout. Besides, the affinity in assay [1], expressed as Ki, was 16 µM.

In assay [1], `C[C@]12N[C@H](Cc3ccccc31)c1ccccc12` [DIZOCILPINE] registered a Ki of 0.003 µM.

For `NC12CC3CC(CC(C3)C1)C2` [AMANTADINE], the Activity in the assay on Influenza A virus came to 3.9%. In addition, the Ki amounted to 10 µM in assay [3] and 11 µM in assay [1].

As to `N[C@H]1C[C@@]23CCCC[C@@]2(CCC3)C1`, in the assay on Influenza A virus, the Activity stood at 116%. For the same compound, the inhibition result (in the assay listed under Rattus norvegicus; in assay [2]) was “inactive” in each case. Also, the affinity in assay [1], expressed as Ki, was 11 µM.

On to `NC1CC23CCCCC2(CCC3)C1` (mixture of isomers), for which the Activity in the assay on Influenza A virus is 65%. This compound also gave a Ki in assay [1] of 10.5 µM.
